According to ChEMBL document CHEMBL2380296, “Structure-based design and optimization of 2-aminothiazole-4-carboxamide as a new class of CHK1 inhibitors” (Bioorg Med Chem Lett, 2013):

Tests used:
[1] = Plasma concentration in rat at 10 mg/kg, po measured at 1 hr; assay type: ADME, organism-based; parameters: dose 10 mg/kg, route oral
[2] = molecular target: Calcium/calmodulin-dependent protein kinase type IV (Homo sapiens, UniProt Q16566); assay: Inhibition of human CAMK4
[3] = Plasma concentration in rat at 10 mg/kg, po measured at 24 hrs; assay type: ADME, organism-based; parameters: dose 10 mg/kg, route oral
[4] = molecular target: RAC-alpha serine/threonine-protein kinase (Homo sapiens, UniProt P31749); assay: Inhibition of human AKT1
hERG (KCNH2) [5] = molecular target: T1, hERG (KCNH2) (Homo sapiens, UniProt Q12809); assay: Inhibition of human ERG at 1 uM after 5 mins by voltage clamp assay relative to control
hERG (KCNH2) [6] = molecular target: T1, hERG (KCNH2); assay: Inhibition of human ERG expressed in mouse L929 cells at 10 uM by IonWorks assay relative to control; assay type: cell-based; details: mouse L929 cells expressing human ERG
hERG (KCNH2) [7] = molecular target: T1, hERG (KCNH2); assay: Inhibition of human ERG transfected in CHO cells at 5 ug/mL by rubidium efflux assay relative to control; assay type: cell-based; details: CHO cells transfected with human ERG
hERG (KCNH2) [8] = molecular target: T1, hERG (KCNH2); assay: Inhibition of human ERG transfected in CHO cells at 1.5 ug/mL by rubidium efflux assay relative to control; assay type: cell-based; details: CHO cells transfected with human ERG
Cytochrome P450 2C9 = Cytochrome P450 2C9 (Homo sapiens, UniProt P11712); assay: Time-dependent inhibition of CYP2C9 in human liver microsomes using tolbutamide as substrate incubated for 30 mins prior to substrate addition measured after 30 mins by LC-MS/MS analysis; assay type: ADME, Microsome
Cytochrome P450 2D6 [9] = molecular target: T2, Cytochrome P450 2D6 (Homo sapiens, UniProt P10635); assay: Time-dependent inhibition of CYP2D6 in human liver microsomes using dextromethorphan as substrate incubated for 30 mins prior to substrate addition measured after 30 mins by LC-MS/MS analysis; assay type: ADME, Microsome
Cytochrome P450 2D6 [10] = molecular target: T2, Cytochrome P450 2D6; assay: Inhibition of CYP2D6 in human liver microsomes using dextromethorphan as substrate by LC-MS/MS analysis; assay type: ADME, Microsome
Cytochrome P450 3A4 = Cytochrome P450 3A4 (Homo sapiens, UniProt P08684); assay: Inhibition of CYP3A4 in human liver microsomes using […] as substrate by LC-MS/MS analysis; assay type: ADME, Microsome
[11] = Cmax in rat at 10 mg/kg, po; assay type: ADME, organism-based; parameters: dose 10 mg/kg, route oral; details: in vivo
[12] = AUC in rat at 10 mg/kg, po; assay type: ADME, organism-based; parameters: dose 10 mg/kg, route oral; details: plasma
[13] = molecular target: Vasopressin V2 receptor (Homo sapiens) (UniProt P30518); assay: Inhibition of vasopressin V2 receptor (unknown origin) at 2 ug/mL relative to control
[14] = molecular target: Vasopressin V1b receptor (Homo sapiens) (UniProt P47901); assay: Inhibition of vasopressin V1b receptor (unknown origin) at 2 ug/mL relative to control
[15] = molecular target: Oxytocin receptor (Homo sapiens) (UniProt P30559); assay: Inhibition of oxytocin receptor (unknown origin) at 2 ug/mL relative to control
[16] = molecular target: Muscarinic acetylcholine receptor M5 (Homo sapiens) (UniProt P08912); assay: Inhibition of muscarinic M5 receptor (unknown origin) at 2 ug/mL relative to control
[17] = molecular target: Muscarinic acetylcholine receptor M3 (Homo sapiens) (UniProt P20309); assay: Inhibition of muscarinic M3 receptor (unknown origin) at 2 ug/mL relative to control
[18] = molecular target: Muscarinic acetylcholine receptor M2 (Homo sapiens) (UniProt P08172); assay: Inhibition of muscarinic M2 receptor (unknown origin) at 2 ug/mL relative to control
[19] = molecular target: Histamine H1 receptor (Homo sapiens) (UniProt P35367); assay: Inhibition of histamine H1 receptor (unknown origin) at 1 ug/mL relative to control
[20] = molecular target: D(2) dopamine receptor (Homo sapiens) (UniProt P14416); assay: Inhibition of dopamine D2 receptor (unknown origin) at 2 ug/mL relative to control
[21] = molecular target: D(1A) dopamine receptor (Homo sapiens) (UniProt P21728); assay: Inhibition of dopamine D1 receptor (unknown origin) at 2 ug/mL relative to control
[22] = molecular target: C-X-C chemokine receptor type 3 (Homo sapiens) (UniProt P49682); assay: Inhibition of CXCR3 (unknown origin) at 2 ug/mL relative to control
[23] = Plasma concentration in rat at 10 mg/kg, po measured at 4 hrs; assay type: ADME, organism-based; parameters: dose 10 mg/kg, route oral
[24] = molecular target: Cannabinoid receptor 2 (Homo sapiens) (UniProt P34972); assay: Inhibition of CB2 receptor (unknown origin) at 20 ug/mL relative to control
[25] = molecular target: Alpha-2C adrenergic receptor (Homo sapiens) (UniProt P18825); assay: Inhibition of adrenergic alpha-2C receptor (unknown origin) at 1 ug/mL relative to control
[26] = molecular target: Alpha-2A adrenergic receptor (Homo sapiens) (UniProt P08913); assay: Inhibition of adrenergic alpha-2A receptor (unknown origin) at 1 ug/mL relative to control
[27] = molecular target: Alpha-1A adrenergic receptor (Homo sapiens) (UniProt P35348); assay: Inhibition of adrenergic alpha-1A receptor (unknown origin) at 1 ug/mL relative to control
[28] = molecular target: Adenosine receptor A2a (Homo sapiens) (UniProt P29274); assay: Inhibition of adenosine A2A receptor (unknown origin) at 2 ug/mL relative to control
[29] = molecular target: Adenosine receptor A1 (Homo sapiens) (UniProt P30542); assay: Inhibition of adenosine A1 receptor (unknown origin) at 2 ug/mL relative to control
[30] = molecular target: Ribosomal protein S6 kinase alpha-3 (Homo sapiens, UniProt P51812); assay: Inhibition of human RSK2
[31] = molecular target: Testis-specific serine/threonine-protein kinase 2 (Homo sapiens, UniProt Q96PF2); assay: Inhibition of human TSSK2
[32] = molecular target: Protein kinase C alpha type (Homo sapiens, UniProt P17252); assay: Inhibition of human PKCA
[33] = molecular target: Serine/threonine-protein kinase PLK3 (Homo sapiens, UniProt Q9H4B4); assay: Inhibition of human PLK3
[34] = molecular target: Serine/threonine-protein kinase 3 (Homo sapiens, UniProt Q13188); assay: Inhibition of human MST2
[35] = molecular target: Serine/threonine-protein kinase Nek2 (Homo sapiens, UniProt P51955); assay: Inhibition of human NEK2
[36] = molecular target: Hepatocyte growth factor receptor (Homo sapiens, UniProt P08581); assay: Inhibition of human MET
[37] = molecular target: Tyrosine-protein kinase JAK2 (Homo sapiens, UniProt O60674); assay: Inhibition of human JAK2
[38] = molecular target: Tyrosine-protein kinase Lck (Homo sapiens, UniProt P06239); assay: Inhibition of human LCK
[39] = molecular target: Inhibitor of nuclear factor kappa-B kinase subunit beta (Homo sapiens, UniProt O14920); assay: Inhibition of human IKKB
[40] = molecular target: Interleukin-1 receptor-associated kinase 4 (Homo sapiens, UniProt Q9NWZ3); assay: Inhibition of human IRAK4
[41] = molecular target: Casein kinase I isoform delta (Homo sapiens, UniProt P48730); assay: Inhibition of human CSNK1D
[42] = molecular target: Cyclin-dependent kinase 2 (Homo sapiens, UniProt P24941); assay: Inhibition of human CDK2
Outline: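 Biochemical kinase inhibition assay. Reported values are averages of duplicate or triplicate determinations, with a standard deviation of 10%.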

T1 sequence (Q12809 whole entry): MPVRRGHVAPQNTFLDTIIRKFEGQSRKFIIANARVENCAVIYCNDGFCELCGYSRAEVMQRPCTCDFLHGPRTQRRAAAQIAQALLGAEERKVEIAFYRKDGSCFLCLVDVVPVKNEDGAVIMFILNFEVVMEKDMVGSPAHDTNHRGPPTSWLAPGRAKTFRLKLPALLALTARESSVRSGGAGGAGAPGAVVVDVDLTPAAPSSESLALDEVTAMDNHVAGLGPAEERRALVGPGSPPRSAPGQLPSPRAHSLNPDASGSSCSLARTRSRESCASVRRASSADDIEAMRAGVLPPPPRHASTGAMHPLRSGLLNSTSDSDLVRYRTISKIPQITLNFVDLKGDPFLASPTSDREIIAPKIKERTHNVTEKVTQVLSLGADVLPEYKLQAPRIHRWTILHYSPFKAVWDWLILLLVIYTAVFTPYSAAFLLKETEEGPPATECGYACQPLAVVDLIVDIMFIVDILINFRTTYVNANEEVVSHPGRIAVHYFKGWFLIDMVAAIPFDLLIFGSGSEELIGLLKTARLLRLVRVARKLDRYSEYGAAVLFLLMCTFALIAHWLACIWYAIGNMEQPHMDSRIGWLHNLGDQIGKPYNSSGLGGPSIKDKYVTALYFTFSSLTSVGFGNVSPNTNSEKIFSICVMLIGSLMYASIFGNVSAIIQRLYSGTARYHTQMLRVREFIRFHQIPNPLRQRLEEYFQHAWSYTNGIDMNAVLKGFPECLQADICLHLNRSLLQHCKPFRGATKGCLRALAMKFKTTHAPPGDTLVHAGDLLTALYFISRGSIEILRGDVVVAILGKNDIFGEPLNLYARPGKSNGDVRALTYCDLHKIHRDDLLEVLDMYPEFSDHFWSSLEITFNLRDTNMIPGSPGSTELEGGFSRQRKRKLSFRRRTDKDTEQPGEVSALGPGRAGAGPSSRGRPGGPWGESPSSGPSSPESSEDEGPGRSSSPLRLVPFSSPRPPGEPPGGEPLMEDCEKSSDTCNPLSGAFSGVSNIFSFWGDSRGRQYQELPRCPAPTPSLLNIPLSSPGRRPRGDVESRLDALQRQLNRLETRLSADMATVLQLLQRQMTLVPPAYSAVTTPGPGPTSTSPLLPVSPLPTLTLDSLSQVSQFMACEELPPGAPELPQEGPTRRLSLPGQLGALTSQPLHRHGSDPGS
T2 sequence (P10635 whole entry): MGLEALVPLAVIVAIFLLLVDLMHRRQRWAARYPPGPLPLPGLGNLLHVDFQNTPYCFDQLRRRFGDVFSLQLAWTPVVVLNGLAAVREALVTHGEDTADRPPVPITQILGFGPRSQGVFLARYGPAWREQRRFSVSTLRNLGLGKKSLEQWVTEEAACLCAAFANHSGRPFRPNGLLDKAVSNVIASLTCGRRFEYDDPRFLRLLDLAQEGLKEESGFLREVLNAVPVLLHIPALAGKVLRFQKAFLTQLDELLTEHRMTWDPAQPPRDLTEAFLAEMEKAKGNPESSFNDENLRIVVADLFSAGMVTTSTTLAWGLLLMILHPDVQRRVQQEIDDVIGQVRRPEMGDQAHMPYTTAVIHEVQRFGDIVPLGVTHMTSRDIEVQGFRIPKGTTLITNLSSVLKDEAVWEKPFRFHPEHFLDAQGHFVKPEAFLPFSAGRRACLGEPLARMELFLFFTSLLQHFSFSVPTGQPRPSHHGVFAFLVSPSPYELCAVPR
Ribosomal protein S6 kinase alpha-3, sequence (P51812 whole entry): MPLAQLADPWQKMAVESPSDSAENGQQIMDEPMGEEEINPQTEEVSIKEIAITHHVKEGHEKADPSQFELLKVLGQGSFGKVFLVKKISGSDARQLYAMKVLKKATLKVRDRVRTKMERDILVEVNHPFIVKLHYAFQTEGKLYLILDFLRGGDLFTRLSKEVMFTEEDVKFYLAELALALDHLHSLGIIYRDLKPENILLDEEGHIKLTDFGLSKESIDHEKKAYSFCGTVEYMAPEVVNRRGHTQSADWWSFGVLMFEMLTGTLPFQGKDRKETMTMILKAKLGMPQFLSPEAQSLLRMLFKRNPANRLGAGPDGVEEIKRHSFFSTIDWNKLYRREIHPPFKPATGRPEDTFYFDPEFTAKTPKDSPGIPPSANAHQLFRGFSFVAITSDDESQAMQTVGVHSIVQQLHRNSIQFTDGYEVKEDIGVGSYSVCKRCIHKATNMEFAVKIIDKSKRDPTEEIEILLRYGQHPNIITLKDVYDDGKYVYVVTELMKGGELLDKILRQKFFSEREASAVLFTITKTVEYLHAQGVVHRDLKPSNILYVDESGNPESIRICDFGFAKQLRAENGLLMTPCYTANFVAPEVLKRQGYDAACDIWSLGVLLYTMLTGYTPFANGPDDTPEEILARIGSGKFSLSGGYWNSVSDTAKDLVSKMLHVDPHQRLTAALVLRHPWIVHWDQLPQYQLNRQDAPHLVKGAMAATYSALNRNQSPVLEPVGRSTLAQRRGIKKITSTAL
RAC-alpha serine/threonine-protein kinase, sequence (P31749 whole entry): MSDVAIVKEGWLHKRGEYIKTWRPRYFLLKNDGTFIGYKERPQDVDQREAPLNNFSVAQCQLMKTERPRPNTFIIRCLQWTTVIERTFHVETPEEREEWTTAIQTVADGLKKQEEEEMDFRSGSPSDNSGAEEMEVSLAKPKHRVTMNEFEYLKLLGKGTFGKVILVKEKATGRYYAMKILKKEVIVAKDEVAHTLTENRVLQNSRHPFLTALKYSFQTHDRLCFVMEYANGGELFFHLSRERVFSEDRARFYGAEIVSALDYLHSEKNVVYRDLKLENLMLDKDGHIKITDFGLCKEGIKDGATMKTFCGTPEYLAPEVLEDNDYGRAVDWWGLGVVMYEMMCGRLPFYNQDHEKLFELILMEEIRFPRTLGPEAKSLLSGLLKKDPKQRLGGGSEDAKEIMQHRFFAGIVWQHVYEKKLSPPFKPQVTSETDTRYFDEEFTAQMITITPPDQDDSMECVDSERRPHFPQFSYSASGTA
Vasopressin V2 receptor (Homo sapiens), sequence (P30518 whole entry): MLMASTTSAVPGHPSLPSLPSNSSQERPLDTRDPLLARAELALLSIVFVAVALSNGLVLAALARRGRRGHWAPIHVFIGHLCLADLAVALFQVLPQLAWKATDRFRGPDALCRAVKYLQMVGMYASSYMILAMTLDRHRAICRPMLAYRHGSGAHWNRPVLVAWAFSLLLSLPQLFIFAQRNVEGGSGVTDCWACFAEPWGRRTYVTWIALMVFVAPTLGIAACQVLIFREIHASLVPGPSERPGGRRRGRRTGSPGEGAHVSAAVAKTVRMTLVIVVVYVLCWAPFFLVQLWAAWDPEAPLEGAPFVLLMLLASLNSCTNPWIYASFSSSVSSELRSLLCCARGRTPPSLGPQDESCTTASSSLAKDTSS
C-X-C chemokine receptor type 3 (Homo sapiens), sequence (P49682 whole entry): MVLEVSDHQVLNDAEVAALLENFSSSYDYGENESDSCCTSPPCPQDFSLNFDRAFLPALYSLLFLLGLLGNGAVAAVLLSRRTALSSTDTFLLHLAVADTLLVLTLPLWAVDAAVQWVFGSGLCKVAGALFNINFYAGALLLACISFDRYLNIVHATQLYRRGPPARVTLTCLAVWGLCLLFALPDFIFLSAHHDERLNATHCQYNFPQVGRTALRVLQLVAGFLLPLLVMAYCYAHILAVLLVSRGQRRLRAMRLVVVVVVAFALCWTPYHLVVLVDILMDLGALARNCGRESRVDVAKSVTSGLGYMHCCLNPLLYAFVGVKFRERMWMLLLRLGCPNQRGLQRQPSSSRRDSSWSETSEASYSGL
Tyrosine-protein kinase Lck, sequence (P06239 whole entry): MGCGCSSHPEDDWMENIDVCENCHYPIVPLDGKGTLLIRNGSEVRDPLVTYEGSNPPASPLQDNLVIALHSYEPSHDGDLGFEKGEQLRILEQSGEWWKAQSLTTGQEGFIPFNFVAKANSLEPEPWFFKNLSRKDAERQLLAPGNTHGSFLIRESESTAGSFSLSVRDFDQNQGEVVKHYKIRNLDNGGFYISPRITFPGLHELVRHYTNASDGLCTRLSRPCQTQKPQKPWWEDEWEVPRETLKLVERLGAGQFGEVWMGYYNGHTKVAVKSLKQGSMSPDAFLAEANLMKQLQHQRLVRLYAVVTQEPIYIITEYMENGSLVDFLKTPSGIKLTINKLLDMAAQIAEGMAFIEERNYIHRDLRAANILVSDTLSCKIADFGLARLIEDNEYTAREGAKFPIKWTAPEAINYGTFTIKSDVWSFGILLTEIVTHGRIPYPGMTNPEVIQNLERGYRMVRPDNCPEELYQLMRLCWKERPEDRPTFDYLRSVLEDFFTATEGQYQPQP

concentration at 1 h [1]: 57 ng/mL | IC50 [2]: 26 µM | concentration at 24 h [3]: 6.29 ng/mL | IC50 [4]: 4.8 µM | IC50 (Cytochrome P450 2C9): > 30 µM | IC50 (Cytochrome P450 2D6 [9]): > 30 µM | IC50 (Cytochrome P450 2D6 [10]): > 30 µM | IC50 (Cytochrome P450 3A4): > 30 µM | Cmax [11]: 600 nM | AUC [12]: 7.2 µM·h | inhibition [13]: 20.4% | inhibition [14]: 6.1% | inhibition [15]: 25.7% | inhibition [16]: 14.4% | inhibition [17]: 10.1% | inhibition [18]: 3.5% | inhibition [19]: 21% | inhibition [20]: 16.9% | inhibition [21]: 2.8% | inhibition [22]: 8% | concentration at 4 h [23]: 183 ng/mL | inhibition [24]: 25.1% | inhibition [25]: 13.8% | inhibition [26]: 16.1% | inhibition [27]: 23.7% | inhibition [28]: -5.8% | inhibition [29]: -3.2% | IC50 [30]: 1.3 µM | IC50 [31]: 8.9 µM | IC50 [32]: > 30 µM | IC50 [33]: > 30 µM | IC50 [34]: 2.1 µM | IC50 [35]: 9.5 µM | IC50 [36]: > 30 µM | IC50 [37]: 21 µM | IC50 [38]: > 30 µM | IC50 [39]: > 30 µM | IC50 [40]: 1.1 µM | IC50 [41]: > 30 µM | IC50 [42]: > 30 µM
Structure (SMILES): COc1ccc2c(c1)C(=O)N(c1nc(C(=O)Nc3cnccc3N3CCNCC3)cs1)C2
inhibition at 5 min, 1 µM (hERG (KCNH2) [5]): 82% | inhibition at 10 µM (hERG (KCNH2) [6]): 42% | inhibition at 5 ug/mL (hERG (KCNH2) [7]): 65% | inhibition at 1.5 ug/mL (hERG (KCNH2) [8]): 24%
